Experimental data reported in ChEMBL document CHEMBL4004841, “6-Cyclohexylmethyl-3-hydroxypyrimidine-2,4-dione as an inhibitor scaffold of HIV reverase transcriptase: Impacts of the 3-OH on inhibiting RNase H and polymerase” (Eur J Med Chem, 2017).
Activity calls are given as the source filed them. The rule behind the calls is not given here.

Experiments:
[1] = system: Human immunodeficiency virus 1; experiment: Antiviral activity against HIV1 infected in human P4R5 cells assessed as reduction in viral infection preincubated with cells for 24 hrs followed by viral infection measured after 48 hrs by fluorescence based beta-galactosidase reporter gene assay; type: functional, cell-based; details: Human immunodeficiency virus 1, P4/R5
How it was run: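 P4R5 indicator cells at 4 × 10^3 per well in DMEM/10% FBS with puromycin (1 μg/ml). Cells pretreated with 1% DMSO or varying drug concentrations for 24h, infected with HIV at MOI 1.25, then incubated 48h. Read-out: lysis, MUG substrate, 4-MU fluorescence (ex 365 nm, em 446 nm). Dose-response; mean ± SD from at least two independent experiments.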

[2] = Cytotoxicity against human P4R5 cells; type: cell-based
[3] = Inhibition of strand transfer activity of HIV integrase expressed in Escherichia coli using 5'-[32P]-labeled oligonucleotide substrate after 60 mins by PAGE analysis; set-up: species or system Human immunodeficiency virus
How it was run: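 Recombinant IN (400 nM), purified with 10% glycerol in buffers, with 20 nM 5'-[32P] oligonucleotide substrate and inhibitor dilutions in 50 mM MOPS pH 7.2, 7.5 mM MgCl2, 14.3 mM 2-mercaptoethanol, 37 °C for 60 min; 10% DMSO controls. Products resolved on 20% polyacrylamide–7 M urea gels, quantified by phosphorimaging densitometry; IC50 by logistic nonlinear regression.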

[4] = Inhibition of HIV reverse transcriptase polymerase activity assessed as reduction in dNTP incorporation using 100 nucleotide DNA/18 nucleotide DNA as template/primer measured after 30 mins; set-up: species or system Human immunodeficiency virus
How it was run: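 20 nM full-length RT with 40 nM template/primer (18-nt DNA primer on 100-nt DNA template) and 10 μM dNTPs in 50 mM Tris pH 7.8, 50 mM NaCl, 1% DMSO, rising compound concentrations; started with 6 mM MgCl2, 30 min at 37 °C, stopped with 100 mM EDTA. Mean ± standard deviation, ≥2 independent experiments.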

[5] = Inhibition of RNase H activity of full length HIV reverse transcriptase using RNA-DNA duplex HTS-1 substrate; set-up: species or system Human immunodeficiency virus
[6] = system: Human immunodeficiency virus 1; experiment: Antiviral activity against HIV1 infected in human CEM-SS cells assessed as reduction in virus-induced cytopathic effect after 6 days by MTS assay; type: functional, cell-based; details: Human immunodeficiency virus 1, CEM-SS, 144 h
How it was run: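 CEM-SS cells mixed with pre-titered HIV-1 IIIB and compound, incubated 6 days; virus titer set so virus-control wells lose 70–95% viability. Cell, virus, compound-toxicity and compound-only colorimetric controls on each plate; AZT positive control. Viability by MTS; EC50 derived; mean ± standard deviation from at least two independent experiments.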

[7] = system: Human immunodeficiency virus type 1 reverse transcriptase (Human immunodeficiency virus 1), Q72547 [K103N]; experiment: Inhibition of polymerase activity of HIV reverse transcriptase K103N mutant assessed as reduction in dNTP incorporation up to 10 uM using 100 nucleotide DNA/18 nucleotide DNA as template/primer measured after 30 mins
How it was run: (§1)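 Mutant RT (20 nM) with 40 nM 18-nt DNA primer annealed to 100-nt DNA template and 10 μM dNTPs, in 50 mM Tris pH 7.8, 50 mM NaCl, 1% DMSO, with increasing compound up to 10 μM. Started with 6 mM MgCl2, run 30 min at 37 °C, stopped with 100 mM EDTA; DNA extension measured.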

[8] = system: Human immunodeficiency virus type 1 reverse transcriptase (Human immunodeficiency virus 1), Q72547 [Y181C]; experiment: Inhibition of polymerase activity of HIV reverse transcriptase Y181C mutant assessed as reduction in dNTP incorporation up to 10 uM using 100 nucleotide DNA/18 nucleotide DNA as template/primer measured after 30 mins; how it was run: as §1

Row | Structure (SMILES) | EC50 [1] [µM] | CC50 [2] [µM] | IC50 [3] [µM] | IC50 [4] [µM] | IC50 [5] [µM] | EC50 [6] [µM] | inhibition [7] | inhibition [8]
1 | Cc1c(CC2CCCCC2)n(COCc2cccc(Cl)c2F)c(=O)n(O)c1=O | > 15 | > 100 | > 100 | > 10 | 2.2 | – | – | –
2 | CCc1c(CC2CCCCC2)n(COCc2ccc(F)c(F)c2)c(=O)n(O)c1=O | 4.1 | > 100 | > 100 | > 10 | 1.7 | – | – | –
3 | CCc1c(CC2CCCCC2)n(COCc2cccc(Cl)c2F)c(=O)[nH]c1=O | 0.048 | 32 | – | 1.5 | > 10 | – | – | –
4 | CC(C)c1c(CC2CCCCC2)n(COCc2ccc(F)cc2)c(=O)n(O)c1=O | 2.4 | > 100 | > 100 | 9.9 | 2.7 | – | – | –
5 | CCc1c(CC2CCCCC2)n(COCc2ccc(C)cc2)c(=O)[nH]c1=O | 0.011 | 30 | – | 0.36 | > 10 | – | – | –
6 | Cc1c(CC2CCCCC2)n(COCc2ccc(F)c(F)c2)c(=O)n(O)c1=O | > 15 | > 100 | > 100 | 10 | 4.6 | – | – | –
7 | Cc1c(CC2CCCCC2)n(COCc2ccc(C(F)(F)F)cc2)c(=O)n(O)c1=O | > 15 | > 100 | > 100 | 10 | 7.6 | – | – | –
8 | Cc1c(CC2CCCCC2)n(COCCc2ccc(F)cc2)c(=O)[nH]c1=O | 5.3 | 56 | – | > 10 | > 10 | – | – | –
9 | Cc1c(CC2CCCCC2)n(COCCc2ccc(F)cc2)c(=O)n(O)c1=O | 10 | > 100 | > 100 | > 10 | 3.9 | – | – | –
10 | CCc1c(CC2CCCCC2)n(COCc2ccccc2)c(=O)[nH]c1=O | 0.0062 | > 50 | – | 0.22 | > 10 | – | – | –
11 | CCc1c(CC2CCCCC2)n(COCc2ccc(F)cc2)c(=O)n(O)c1=O | 0.039 | > 100 | > 100 | 1.5 | 5.8 | 0.32 | – | –
12 | CCc1c(CC2CCCCC2)n(COCc2ccc(C)cc2)c(=O)n(O)c1=O | 0.43 | > 100 | > 100 | 6.5 | 2.1 | – | – | –
13 | Cc1c(CC2CCCCC2)n(COCc2ccccc2)c(=O)n(O)c1=O | > 15 | > 100 | > 100 | > 10 | 3.1 | – | – | –
14 | Cc1c(CC2CCCCC2)n(COCc2cccc(Cl)c2F)c(=O)[nH]c1=O | 0.83 | 38 | – | 10 | > 10 | – | – | –
15 | CC(C)c1c(CC2CCCCC2)n(COCc2ccccc2)c(=O)[nH]c1=O | 0.0052 | 23 | – | 0.085 | > 10 | – | – | –
16 | Cc1c(CC2CCCCC2)n(COCc2ccccc2)c(=O)[nH]c1=O | 0.065 | > 100 | – | 6.8 | > 10 | – | – | –
17 | CCc1c(CC2CCCCC2)n(COCc2ccc(F)c(F)c2)c(=O)[nH]c1=O | 0.014 | 29 | – | 0.82 | > 10 | – | – | –
18 | CCc1c(CC2CCCCC2)n(COCc2ccc(C(F)(F)F)cc2)c(=O)[nH]c1=O | 0.039 | 28 | – | 0.81 | > 10 | – | – | –
19 | CCc1c(CC2CCCCC2)n(COCc2ccccc2)c(=O)n(O)c1=O | 0.059 | > 100 | > 100 | 2.3 | 5.5 | 0.56 | – | –
20 | Cc1c(CC2CCCCC2)n(COCc2ccc(C(F)(F)F)cc2)c(=O)[nH]c1=O | 0.8 | > 100 | – | 10 | > 10 | – | – | –
21 | CC(C)c1c(CC2CCCCC2)n(COCc2ccc(F)cc2)c(=O)[nH]c1=O | 0.0072 | 31 | – | 0.3 | > 10 | – | – | –
22 | CCc1c(CC2CCCCC2)n(COCc2ccc(C(F)(F)F)cc2)c(=O)n(O)c1=O | 2.4 | > 100 | > 100 | 7 | 10 | – | – | –
23 | CCc1c(CC2CCCCC2)n(COCc2cccc(Cl)c2F)c(=O)n(O)c1=O | 0.42 | > 100 | > 100 | 6.5 | 1.1 | 1.8 | – | –
24 | Cc1c(CC2CCCCC2)n(COCc2ccc(F)c(F)c2)c(=O)[nH]c1=O | 0.21 | 65 | – | 10 | > 10 | – | – | –
25 | CC(C)c1c(CC2CCCCC2)n(COCc2ccccc2)c(=O)n(O)c1=O | 0.026 | > 100 | > 100 | 0.45 | 5.2 | – | inactive | inactive
26 | CCc1c(CC2CCCCC2)n(COCc2ccc(F)cc2)c(=O)[nH]c1=O | 0.0075 | 42 | – | 0.48 | > 10 | – | – | –
27 | CC(C)c1c(Cc2ccccc2)n(COCc2ccccc2)c(=O)[nH]c1=O | 0.011 | 58 | – | 0.42 | > 10 | – | – | –
